Test [1] relates to PC-3. Kind of test: Antiproliferative activity against human PC3 cells at 4 uM after 48 hrs by MTT assay. In kind it is functional. An outline of the steps: (§1)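 Epithelial cancer lines came from ATCC and were seeded the day before in complete medium: PC-3, SkOV3 and A549 at 3,000/well; MiaPaCa-2 and BxPC-3 at 4,000; T-47D and MDA-MB-468 at 5,000. Medium was switched to 0.5% FBS just before exposure to 4 μM. Read-out was MTT (4 h, 37 °C), SDS/HCl solubilisation, A595 minus cell-free blank. Growth inhibition was taken versus DMSO (≤0.1% v/v) controls, ≥2 experiments in triplicate.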
A general note: Tetrazolium assays rely on reduction of a dye to a coloured formazan, in cell work by metabolically active cells.

The subject of test [2] is SK-OV-3. Kind of test: Antiproliferative activity against human SKOV3 cells at 4 uM after 48 hrs by MTT assay. The class given is functional. An outline of the steps:
as §1

In test [3] the test system is A549. Briefly: Antiproliferative activity against human A549 cells at 4 uM after 72 hrs by MTT assay. In kind it is functional. An outline of the steps:
as §1

For test [4], the system named is MIA PaCa-2. Briefly: Antiproliferative activity against human MIAPaCa2 cells at 4 uM after 48 hrs by MTT assay. In kind it is functional. A digest of the protocol:
as §1

The subject of test [5] is BXPC-3. Briefly: Antiproliferative activity against human BxPC3 cells at 4 uM after 48 hrs by MTT assay. In kind it is functional. An outline of the steps: as §1
For test [6], the system named is T47D. Kind of test: Antiproliferative activity against human T47D cells at 4 uM after 48 hrs by MTT assay. The class given is functional. A digest of the protocol: as §1
Test [7] deals with MDA-MB-468. Briefly: Antiproliferative activity against human MDA-MB-468 cells at 4 uM after 48 hrs by MTT assay. The class given is functional. An outline of the steps:
as §1

Test [8] relates to Jurkat. Kind of test: Induction of apoptosis in human Jurkat T cells assessed as induction of DEVDase activity at 1 uM after 4 hrs by fluorescence assay. In kind it is functional, cell-based. A digest of the protocol: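 Jurkat cells (40,000/well, 10^6 cells/mL, RPMI with 0.5% FBS) were treated for 4 h; controls got 0.1% DMSO. Lysis was in CE buffer (PIPES pH 7, NP-40, cytochalasin B, protease inhibitors) for 30 min at 4 °C. Lysates were mixed with 2x caspase buffer (HEPES pH 7.4, CHAPS, sucrose) holding 100 μM Ac-DEVD-AFC and incubated at 37 °C for 30 min. AFC was read every 2 min, ex 390/em 510 nm.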

Test [9] deals with T1, Retinoic acid receptor alpha (Homo sapiens) (UniProt P10276).
T1 sequence (whole entry): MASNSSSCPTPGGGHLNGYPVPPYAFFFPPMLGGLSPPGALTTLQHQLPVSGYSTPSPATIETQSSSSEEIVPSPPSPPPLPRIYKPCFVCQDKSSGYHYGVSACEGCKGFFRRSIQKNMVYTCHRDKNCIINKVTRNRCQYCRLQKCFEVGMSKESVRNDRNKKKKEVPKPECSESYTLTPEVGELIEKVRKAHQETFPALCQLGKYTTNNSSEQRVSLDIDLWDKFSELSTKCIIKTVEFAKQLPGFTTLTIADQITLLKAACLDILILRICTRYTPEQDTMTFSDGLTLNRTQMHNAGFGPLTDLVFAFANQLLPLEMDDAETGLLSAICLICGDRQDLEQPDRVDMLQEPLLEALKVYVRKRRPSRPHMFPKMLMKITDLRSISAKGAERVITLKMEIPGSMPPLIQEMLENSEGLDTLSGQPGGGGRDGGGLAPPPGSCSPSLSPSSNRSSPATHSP
Briefly: Displacement of [3H]9cRA from RARalpha. On the technique in general: Displacement assays read how much labelled ligand stays bound in the presence of the test substance.

For test [10], the target named is T2, Retinoic acid receptor beta (Homo sapiens) (UniProt P10826).
T2 sequence (whole entry): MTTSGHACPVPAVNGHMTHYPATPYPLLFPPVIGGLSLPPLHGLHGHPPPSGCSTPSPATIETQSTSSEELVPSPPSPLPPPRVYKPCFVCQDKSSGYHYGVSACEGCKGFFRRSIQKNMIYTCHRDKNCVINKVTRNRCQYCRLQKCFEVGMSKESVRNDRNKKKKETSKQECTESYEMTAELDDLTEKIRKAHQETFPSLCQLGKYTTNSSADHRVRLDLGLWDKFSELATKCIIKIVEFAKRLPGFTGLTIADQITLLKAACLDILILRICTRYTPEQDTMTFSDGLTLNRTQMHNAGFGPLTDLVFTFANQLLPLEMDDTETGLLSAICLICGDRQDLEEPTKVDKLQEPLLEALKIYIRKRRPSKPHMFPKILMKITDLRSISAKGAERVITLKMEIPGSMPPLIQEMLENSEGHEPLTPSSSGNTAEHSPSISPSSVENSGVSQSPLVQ
Briefly: Displacement of [3H]9cRA from RARbeta.

Test [11] addresses T3, Retinoic acid receptor gamma (Homo sapiens) (UniProt P13631).
T3 sequence (whole entry): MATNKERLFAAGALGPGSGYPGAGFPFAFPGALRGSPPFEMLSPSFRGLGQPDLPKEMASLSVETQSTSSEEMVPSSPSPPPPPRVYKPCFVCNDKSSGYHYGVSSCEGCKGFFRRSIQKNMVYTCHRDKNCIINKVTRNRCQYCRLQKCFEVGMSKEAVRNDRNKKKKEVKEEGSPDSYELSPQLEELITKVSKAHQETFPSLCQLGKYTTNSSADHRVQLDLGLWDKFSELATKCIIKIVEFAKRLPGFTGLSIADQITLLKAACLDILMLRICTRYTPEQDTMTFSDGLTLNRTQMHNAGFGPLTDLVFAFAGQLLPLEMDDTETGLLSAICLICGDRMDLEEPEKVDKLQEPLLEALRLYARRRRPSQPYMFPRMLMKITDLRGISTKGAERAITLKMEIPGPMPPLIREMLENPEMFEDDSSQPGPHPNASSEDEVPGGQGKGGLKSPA
Briefly: Displacement of [3H]9cRA from RARgamma.

Test [12] concerns the target T4, Retinoic acid receptor RXR-alpha (Homo sapiens) (UniProt P19793).
T4 sequence (whole entry): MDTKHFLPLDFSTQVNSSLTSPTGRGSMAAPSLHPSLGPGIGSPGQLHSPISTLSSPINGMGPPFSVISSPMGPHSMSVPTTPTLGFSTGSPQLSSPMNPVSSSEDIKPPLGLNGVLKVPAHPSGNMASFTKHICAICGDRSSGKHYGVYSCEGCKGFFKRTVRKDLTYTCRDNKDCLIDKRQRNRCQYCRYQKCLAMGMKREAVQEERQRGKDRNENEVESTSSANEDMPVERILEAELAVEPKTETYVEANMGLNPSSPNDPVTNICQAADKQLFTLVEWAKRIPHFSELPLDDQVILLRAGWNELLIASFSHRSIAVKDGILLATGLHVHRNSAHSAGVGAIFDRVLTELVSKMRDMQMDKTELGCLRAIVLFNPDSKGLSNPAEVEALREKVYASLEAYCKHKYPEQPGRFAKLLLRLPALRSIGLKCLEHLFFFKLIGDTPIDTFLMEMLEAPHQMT
Briefly: Displacement of [3H]9cRA from RXRalpha.

In test [13] the target is T2, Retinoic acid receptor beta (Homo sapiens). Kind of test: Inhibition of transactivation activity of Gal4-LBD fused human RARbeta (169 to 448) transfected in atRA-stimulated african green monkey CV1 cells after 6 hrs by Dual-light chemiluminescent assay. The note with it: CV-1. In kind it is cell-based. A digest of the protocol:
(§2)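 Gal4 DBD (1–147) was fused to hRARα (156–462) or hRARβ (169–448) LBD. CV-1 cells (20,000/well) were co-transfected with 10 ng Gal4-LBD, 100 ng UAS-luciferase and 25 ng β-gal vector. After 16 h the medium was replaced with medium containing 5% charcoal-treated FBS. Cells got atRA plus test compound at 10-, 40- or 200-fold excess (0.2, 0.8, 4 μM) for 6 h. Luciferase and β-galactosidase were read by chemiluminescence.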

The target of test [14] is T3, Retinoic acid receptor gamma (Homo sapiens). Kind of test: Inhibition of transactivation activity of Gal4-LBD fused human RARgamma (178 to 454) transfected in atRA-stimulated african green monkey CV1 cells after 20 hrs by Dual-light chemiluminescent assay. As to conditions: CV-1.
The target of test [15] is T5, Retinoic acid receptor RXR-alpha (Mus musculus) (UniProt P28700).
T5 sequence (whole entry): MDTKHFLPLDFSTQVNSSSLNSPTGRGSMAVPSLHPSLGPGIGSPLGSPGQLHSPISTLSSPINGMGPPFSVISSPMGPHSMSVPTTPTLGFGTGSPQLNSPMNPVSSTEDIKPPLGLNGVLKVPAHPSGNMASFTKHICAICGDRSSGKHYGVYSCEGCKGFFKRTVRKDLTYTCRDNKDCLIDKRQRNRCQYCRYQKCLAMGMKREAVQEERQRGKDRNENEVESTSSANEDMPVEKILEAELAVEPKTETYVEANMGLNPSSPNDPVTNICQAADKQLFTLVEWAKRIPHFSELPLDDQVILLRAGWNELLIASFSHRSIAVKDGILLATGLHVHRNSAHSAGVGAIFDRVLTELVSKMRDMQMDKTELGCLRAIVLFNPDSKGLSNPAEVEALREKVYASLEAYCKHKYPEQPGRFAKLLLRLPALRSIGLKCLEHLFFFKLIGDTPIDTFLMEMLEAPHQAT
Kind of test: Inhibition of Gal4-LBD fused mouse RXRalpha transactivation in african green monkey CV1 cells at 1 uM after 6 hrs by Dual-light chemiluminescent assay. The class given is cell-based. As to conditions: CV-1. An outline of the steps: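 CV-1 cells (20,000/well) co-transfected with 10 ng Gal4 DBD (residues 1–147)–mRXRα LBD (residues 218–467) vector, 100 ng UAS-luciferase reporter and 25 ng β-galactosidase vector (pCH110). After 16 h, switched to medium with 5% charcoal-treated FBS and treated for 6 h. Cells washed, lysed, and luciferase and β-galactosidase activities read by chemiluminescence.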

Test [16] concerns Jurkat. Briefly: Antiproliferative activity against human Jurkat T cells at 62.5 nM after 48 hrs by MTT assay. In kind it is functional, cell-based. An outline of the steps:
(§3)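 Jurkat T cells were resuspended at 10^5 cells/mL in RPMI with 0.5% FBS (10,000/well) and seeded immediately before dosing at 62.5 nM–2 μM for two days. Viability was read by MTT (4 h, 37 °C), formazan dissolved in 10% SDS/10 mM HCl, A595 with cell-free background subtracted. Values are relative to DMSO controls (≤0.1% v/v); at least two experiments in triplicate.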

In test [17] the target is T1, Retinoic acid receptor alpha (Homo sapiens). Kind of test: Transactivation of Gal4-LBD fused human RARalpha (156 to 454) transfected in african green monkey CV1 cells assessed as luciferase activity at 2 uM after 6 hrs by Dual-light chemiluminescent assay. In kind it is cell-based. The note with it: CV-1.
In test [18] the target is T2, Retinoic acid receptor beta (Homo sapiens). Kind of test: Transactivation of Gal4-LBD fused human RARbeta (169 to 448) transfected in african green monkey CV1 cells assessed as luciferase activity at 2 uM after 6 hrs by Dual-light chemiluminescent assay. In kind it is cell-based. The note with it: CV-1. An outline of the steps: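 Transfected CV-1 cells carried Gal4-LBD constructs: hRARα 156–462, hRARβ 169–448, hRARγ 178–454 or mRXRα 218–467. Transfection used 10 ng Gal4-LBD, 100 ng UAS-luciferase and 25 ng β-gal vector. After 16 h the medium was changed to 5% charcoal-treated FBS. Cells were stimulated with 2 μM analog for 6 h (RARα, RARβ, RXRα) or 20 h (RARγ). Reference agonists were 1 μM atRA (RARα) and 1 μM 9cRA (RXRα). Luciferase and β-galactosidase were read by chemiluminescence.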

In test [19] the target is T1, Retinoic acid receptor alpha (Homo sapiens). Kind of test: Inhibition of transactivation activity of Gal4-LBD fused human RARalpha (156 to 454) transfected in atRA-stimulated african green monkey CV1 cells at 0.2 uM after 6 hrs by Dual-light chemiluminescent assay. In kind it is cell-based. As to conditions: CV-1, 0.2 uM. A digest of the protocol:
as §2

Test [20] deals with T2, Retinoic acid receptor beta (Homo sapiens). Kind of test: Inhibition of transactivation activity of Gal4-LBD fused human RARbeta (169 to 448) transfected in atRA-stimulated african green monkey CV1 cells at 4 uM after 6 hrs by Dual-light chemiluminescent assay. In kind it is cell-based. As to conditions: CV-1. An outline of the steps: as §2
Test [21] has as its system Jurkat. Briefly: Antiproliferative activity against human Jurkat T cells at 2 uM after 48 hrs by MTT assay. In kind it is functional, cell-based. An outline of the steps:
as §3

Test [22] concerns the target T3, Retinoic acid receptor gamma (Homo sapiens). Kind of test: Inhibition of transactivation activity of Gal4-LBD fused human RARgamma (178 to 454) transfected in atRA-stimulated african green monkey CV1 cells at 4 uM after 20 hrs by Dual-light chemiluminescent assay. As to conditions: CV-1.

Active and inactive are the calls of the source. The calls are words filed in the database; no cut-off is given here.

For `O=C(O)/C=C/c1ccc(-c2ccc(O)c(C34CC5CC(CC(C5)C3)C4)c2)c(Cl)c1`, the result in test [1], in test [2], in test [3], in [4], in [5] and in test [6] was Active. For the same compound, the outcome in test [7] and in [8] was Active. The Activity in test [9] was 31%; in test [10], 17%; in [11], 83%; in [12] it was 16%.
`CC1(C)CC=C(C#Cc2ccccc2)c2cc(/C=C/c3ccc(C(=O)O)cc3)ccc21`: the outcome in test [13] and in [14] was Active.
With `CCCCCOc1cc2c(cc1-c1cc(/C=C/C(=O)O)ccc1O)C(C)(C)CCC2(C)C`, the result in test [15] was Active.
Broadly, the inhibition is how much of the control response was suppressed. With `Cc1cc(O)c(C23CC4CC(CC(C4)C2)C3)cc1-c1ccc(CC(=O)O)cc1Cl`, the inhibition at 4 µM amounted to 66.7% in test [1] (PC-3, 48 h); 30.3% in test [2] (SK-OV-3, 48 h); 15.9% in test [3] (A549, 72 h); 26.8% in [4] (MIA PaCa-2, 48 h); 49.2% in [5] (BXPC-3, 48 h); 29.1% in test [6]. 4 µM produced 11.1% inhibition in [7] (MDA-MB-468, 48 h). Besides, the outcome in test [16], in [17], in test [18], in [20] and in test [22] was inactive. Further, the inhibition entry in [19] was “inactive”. Moreover, in test [21], the result was Active.

The record behind these values is ChEMBL document CHEMBL1158389, “Highly twisted adamantyl arotinoids: synthesis, antiproliferative effects and RXR transactivation profiles” (Eur J Med Chem, 2009).
